# Active and inactive are the calls of the source. No cut-off for these calls is given here.
# Tests used:
# [1] = molecular target: 5-hydroxytryptamine receptor 2A (Homo sapiens, UniProt P28223); assay: Displacement of [3H]ketanserin from human 5HT2A receptor expressed in CHOK1 cells incubated for 1 hr by liquid scintillation counter method; type: cell-based; details: read-out: Ki
# [2] = molecular target: T1, 5-hydroxytryptamine receptor 6 (Homo sapiens, UniProt P50406); assay: Displacement of [3H]LSD from human 5HT6 receptor expressed in HEK293 cells measured after 1 hr by liquid scintillation counter method; type: cell-based
# [3] = molecular target: 5-hydroxytryptamine receptor 7 (Homo sapiens, UniProt P34969); assay: Displacement of [3H]-5-CT from human 5HT7 receptor expressed in HEK293 cells measured after 1 hr by liquid scintillation counter method; type: cell-based; details: read-out: Ki
# Cytochrome P450 3A4 = Cytochrome P450 3A4 (Homo sapiens, UniProt P08684); assay: Inhibition of human recombinant CYP3A4 expressed in Escherichia coli at […] using luciferin PFBE as substrate preincubated for 5 mins followed by NADPH addition measured after 30 mins by P450-Glo luminescence assay; type: ADME; details: recombinant enzyme, 0.5 h
# Cytochrome P450 2D6 = Cytochrome P450 2D6 (Homo sapiens, UniProt P10635); assay: Inhibition of human recombinant CYP2D6 expressed in Escherichia coli at 6.4 uM using luciferin ME-EGE as substrate preincubated for 5 mins followed by NADPH addition measured after 45 mins by P450-Glo luminescence assay; type: ADME; details: recombinant enzyme, 0.75 h
# In short: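 P450-Glo luminescent assays: enzyme, proluciferin and compound (final 0.01–25 μM) preincubated 5 min, reaction started with NADPH regeneration system; incubated at room temperature 30 min (CYP3A4) or 45 min (CYP2D6).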
# [4] = Mutagenicity in Salmonella typhimurium TA100 at up to 10 uM measured after 90 mins by Ames test; type: toxicity; details: salmonella enterica subsp. enterica serovar typhimurium
# In short: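 Ames microplate fluctuation with S. typhimurium TA100; bacteria exposed to 1 and 10 μM compound 90 min at 37°C in limited-histidine medium, then distributed into histidine-free indicator medium, 72 h at 37°C. Revertant growth scored by colour change (absorbance 420 nm); NQNO 0.5 μM positive control; alert at ≥2.0-fold over baseline and binomial B ≥0.99.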
# [5] = molecular target: T1, 5-hydroxytryptamine receptor 6; assay: Antagonist activity at human 5HT6 receptor expressed in HEK293 cells assessed as inhibition of 5-CT induced cAMP production measured after 30 mins by TR-FRET assay; type: functional, cell-based
# [6] = molecular target: Histamine H1 receptor (Homo sapiens) (UniProt P35367); assay: Displacement of [3H] pyrilamine from human recombinant H1 histamine receptor at 10^-6 M measured after 60 mins by scintillation counting method relative to control
# [7] = molecular target: Histamine H1 receptor (Homo sapiens) (UniProt P35367); assay: Agonist activity at human recombinant H1 histamine receptor at 10^-5 M relative to control
# [8] = molecular target: Histamine H1 receptor (Homo sapiens) (UniProt P35367); assay: Antagonist activity at human recombinant H1 histamine receptor at 10^-5 M relative to control; parameters: scale not given: the % may be the effect or the level left
# [9] = molecular target: T2, Muscarinic acetylcholine receptor M1 (Homo sapiens) (UniProt P11229); assay: Displacement of [3H] pirenzepine from human recombinant muscarinic M1 receptor at 10^-6 M measured after 60 mins by scintillation counter method relative to control
# T2 sequence (whole entry): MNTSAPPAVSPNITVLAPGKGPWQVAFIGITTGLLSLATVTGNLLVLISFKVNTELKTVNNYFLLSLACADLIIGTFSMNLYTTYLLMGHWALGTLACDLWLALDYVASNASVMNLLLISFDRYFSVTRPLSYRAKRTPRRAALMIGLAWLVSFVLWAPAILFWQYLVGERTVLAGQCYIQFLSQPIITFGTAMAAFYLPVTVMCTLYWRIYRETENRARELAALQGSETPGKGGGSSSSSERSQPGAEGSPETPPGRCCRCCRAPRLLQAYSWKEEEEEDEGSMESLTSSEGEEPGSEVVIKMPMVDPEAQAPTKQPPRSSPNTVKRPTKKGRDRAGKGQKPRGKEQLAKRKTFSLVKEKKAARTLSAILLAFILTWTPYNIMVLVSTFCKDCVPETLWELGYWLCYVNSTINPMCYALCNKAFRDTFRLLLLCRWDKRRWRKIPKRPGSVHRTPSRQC
# [10] = molecular target: T3, 5-hydroxytryptamine receptor 2C (Homo sapiens) (UniProt P28335); assay: Antagonist activity at human 5HT2C serotonin receptor at 10^-5 M relative to control; parameters: scale not given: the % may be the effect or the level left
# T3 sequence (whole entry): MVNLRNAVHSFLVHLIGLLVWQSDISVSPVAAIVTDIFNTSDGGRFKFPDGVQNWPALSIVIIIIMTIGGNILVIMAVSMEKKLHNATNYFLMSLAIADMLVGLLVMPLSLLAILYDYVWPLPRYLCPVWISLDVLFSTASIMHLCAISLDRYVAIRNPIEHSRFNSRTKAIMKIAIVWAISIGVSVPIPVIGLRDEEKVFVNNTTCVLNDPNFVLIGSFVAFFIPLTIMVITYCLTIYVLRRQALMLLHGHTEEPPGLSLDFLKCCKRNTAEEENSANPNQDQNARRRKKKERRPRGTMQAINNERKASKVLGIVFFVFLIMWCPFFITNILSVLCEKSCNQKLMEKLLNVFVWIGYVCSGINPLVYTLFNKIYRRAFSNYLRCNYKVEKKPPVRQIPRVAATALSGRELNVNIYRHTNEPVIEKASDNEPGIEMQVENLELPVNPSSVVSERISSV
# hERG (KCNH2) = hERG (KCNH2) (Homo sapiens, UniProt Q12809); assay: Displacement of [3H] dofetilide from human recombinant ERG at 10^-6 M measured after 60 mins by scintillation counting method relative to control; details: probe [3H]dofetilide
# [11] = molecular target: 5-hydroxytryptamine receptor 2B (Homo sapiens) (UniProt P41595); assay: Antagonist activity at human recombinant 5HT2B receptor expressed in CHOK1 cells at 10^-6 M measured after 30 mins by HTRF assay relative to control; type: cell-based; parameters: scale not given: the % may be the effect or the level left
# [12] = Acute oral toxicity in Wistar rat by OECD up and down test guideline method; details: in vivo
# In short: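 Female rats given a single oral dose under OECD Test Guideline No. 425 (Acute Oral Toxicity, Up-and-Down Procedure); acute toxicity class assigned.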
# Rattus norvegicus [13] = assay: Reversal of scopolamine induced cognitive impairment impairment in Sprague-Dawley rat at 1 mg/kg, po pre treated for 2 hrs followed by scopolamine addition further treated for 30 mins and measured after 1 hr by novel object recognition test; type: functional, organism-based
# In short: (§1)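 Male Sprague–Dawley rats (~250 g); open-field habituation 5 min 24 h before test. Compounds p.o. 120 min and scopolamine 1.25 mg/kg i.p. 30 min before 3-min familiarization trial; 3-min recognition trial 1 h later. Exploration video-tracked; discrimination index computed; one-way ANOVA with Newman–Keuls; n = 9–10 per group; mean ± SEM.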
# Rattus norvegicus [14] = assay: Reversal of scopolamine induced cognitive impairment in Sprague-Dawley rat assessed increase in discrimination index at 0.3 mg/kg, po cotreated with 0.3 mg/kg of donepezil pre treated for 2 hrs followed by scopolamine addition further treated for 30 mins and measured after 1 hr by novel object recognition test; type: functional, organism-based; in short: as §1
# in vitro = details: rat, microsomes
# Histamine H1 receptor (Homo sapiens), sequence (P35367 whole entry): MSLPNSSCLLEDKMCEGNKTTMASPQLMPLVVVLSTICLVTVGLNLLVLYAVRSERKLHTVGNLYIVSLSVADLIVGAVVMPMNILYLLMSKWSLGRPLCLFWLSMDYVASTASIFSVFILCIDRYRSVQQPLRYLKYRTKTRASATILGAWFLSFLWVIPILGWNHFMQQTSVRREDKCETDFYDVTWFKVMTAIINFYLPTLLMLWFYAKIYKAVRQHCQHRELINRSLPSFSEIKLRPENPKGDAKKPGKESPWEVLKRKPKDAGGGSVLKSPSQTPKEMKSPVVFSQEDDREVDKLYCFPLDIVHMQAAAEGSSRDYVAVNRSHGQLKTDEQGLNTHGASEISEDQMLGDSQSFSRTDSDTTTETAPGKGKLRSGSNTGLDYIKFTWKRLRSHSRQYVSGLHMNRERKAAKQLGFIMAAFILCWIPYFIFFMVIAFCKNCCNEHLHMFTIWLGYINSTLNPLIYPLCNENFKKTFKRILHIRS
# T1 sequence (P50406 whole entry): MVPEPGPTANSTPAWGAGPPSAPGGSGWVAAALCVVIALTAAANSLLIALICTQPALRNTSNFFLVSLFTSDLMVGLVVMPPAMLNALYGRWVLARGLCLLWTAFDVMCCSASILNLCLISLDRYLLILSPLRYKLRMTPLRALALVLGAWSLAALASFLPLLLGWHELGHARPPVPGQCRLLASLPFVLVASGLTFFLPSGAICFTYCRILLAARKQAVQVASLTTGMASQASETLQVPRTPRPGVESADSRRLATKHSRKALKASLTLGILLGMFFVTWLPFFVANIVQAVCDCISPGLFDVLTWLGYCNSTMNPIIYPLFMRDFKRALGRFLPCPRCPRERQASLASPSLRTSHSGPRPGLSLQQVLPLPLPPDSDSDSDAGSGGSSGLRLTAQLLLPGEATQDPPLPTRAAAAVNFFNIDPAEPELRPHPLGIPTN
# Cytochrome P450 2D6, sequence (P10635 whole entry): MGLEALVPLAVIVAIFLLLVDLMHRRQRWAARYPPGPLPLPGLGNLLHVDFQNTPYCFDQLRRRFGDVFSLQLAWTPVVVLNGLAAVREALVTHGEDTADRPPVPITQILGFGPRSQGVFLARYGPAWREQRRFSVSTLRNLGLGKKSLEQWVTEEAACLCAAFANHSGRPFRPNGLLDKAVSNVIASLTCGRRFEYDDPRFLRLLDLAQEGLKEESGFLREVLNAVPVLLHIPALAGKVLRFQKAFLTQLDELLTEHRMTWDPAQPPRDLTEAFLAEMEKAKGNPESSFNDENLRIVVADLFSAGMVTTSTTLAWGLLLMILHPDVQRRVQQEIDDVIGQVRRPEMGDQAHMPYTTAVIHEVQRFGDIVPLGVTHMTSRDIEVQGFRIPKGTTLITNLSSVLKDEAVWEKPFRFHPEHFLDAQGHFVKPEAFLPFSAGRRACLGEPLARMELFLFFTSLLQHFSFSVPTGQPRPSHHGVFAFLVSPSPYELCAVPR
# 5-hydroxytryptamine receptor 2B (Homo sapiens), sequence (P41595 whole entry): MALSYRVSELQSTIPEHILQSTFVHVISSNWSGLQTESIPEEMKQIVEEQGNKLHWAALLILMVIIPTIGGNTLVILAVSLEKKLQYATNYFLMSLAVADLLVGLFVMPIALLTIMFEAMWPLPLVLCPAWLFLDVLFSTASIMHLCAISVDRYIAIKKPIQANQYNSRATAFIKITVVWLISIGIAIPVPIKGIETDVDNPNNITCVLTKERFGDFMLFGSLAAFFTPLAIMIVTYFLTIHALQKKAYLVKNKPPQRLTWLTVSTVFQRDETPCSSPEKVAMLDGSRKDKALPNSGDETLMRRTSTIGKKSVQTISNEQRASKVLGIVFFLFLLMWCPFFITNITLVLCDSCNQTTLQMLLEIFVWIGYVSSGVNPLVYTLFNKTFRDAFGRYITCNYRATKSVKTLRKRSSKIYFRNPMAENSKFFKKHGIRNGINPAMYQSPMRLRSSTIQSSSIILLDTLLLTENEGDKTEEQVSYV
# 5-hydroxytryptamine receptor 2A, sequence (P28223 whole entry): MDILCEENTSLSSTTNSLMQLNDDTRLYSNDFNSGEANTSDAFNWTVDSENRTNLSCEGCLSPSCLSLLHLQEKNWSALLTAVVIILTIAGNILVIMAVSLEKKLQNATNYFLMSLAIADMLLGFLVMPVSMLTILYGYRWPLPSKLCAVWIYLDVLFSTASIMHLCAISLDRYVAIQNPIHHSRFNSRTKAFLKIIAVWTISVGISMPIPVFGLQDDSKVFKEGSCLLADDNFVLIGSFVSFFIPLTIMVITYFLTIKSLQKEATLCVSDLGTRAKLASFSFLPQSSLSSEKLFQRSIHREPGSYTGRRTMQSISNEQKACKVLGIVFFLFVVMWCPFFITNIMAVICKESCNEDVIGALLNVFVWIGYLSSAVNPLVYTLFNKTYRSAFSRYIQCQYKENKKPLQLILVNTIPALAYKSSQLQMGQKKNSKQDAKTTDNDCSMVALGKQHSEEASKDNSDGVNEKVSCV
# hERG (KCNH2), sequence (Q12809 whole entry): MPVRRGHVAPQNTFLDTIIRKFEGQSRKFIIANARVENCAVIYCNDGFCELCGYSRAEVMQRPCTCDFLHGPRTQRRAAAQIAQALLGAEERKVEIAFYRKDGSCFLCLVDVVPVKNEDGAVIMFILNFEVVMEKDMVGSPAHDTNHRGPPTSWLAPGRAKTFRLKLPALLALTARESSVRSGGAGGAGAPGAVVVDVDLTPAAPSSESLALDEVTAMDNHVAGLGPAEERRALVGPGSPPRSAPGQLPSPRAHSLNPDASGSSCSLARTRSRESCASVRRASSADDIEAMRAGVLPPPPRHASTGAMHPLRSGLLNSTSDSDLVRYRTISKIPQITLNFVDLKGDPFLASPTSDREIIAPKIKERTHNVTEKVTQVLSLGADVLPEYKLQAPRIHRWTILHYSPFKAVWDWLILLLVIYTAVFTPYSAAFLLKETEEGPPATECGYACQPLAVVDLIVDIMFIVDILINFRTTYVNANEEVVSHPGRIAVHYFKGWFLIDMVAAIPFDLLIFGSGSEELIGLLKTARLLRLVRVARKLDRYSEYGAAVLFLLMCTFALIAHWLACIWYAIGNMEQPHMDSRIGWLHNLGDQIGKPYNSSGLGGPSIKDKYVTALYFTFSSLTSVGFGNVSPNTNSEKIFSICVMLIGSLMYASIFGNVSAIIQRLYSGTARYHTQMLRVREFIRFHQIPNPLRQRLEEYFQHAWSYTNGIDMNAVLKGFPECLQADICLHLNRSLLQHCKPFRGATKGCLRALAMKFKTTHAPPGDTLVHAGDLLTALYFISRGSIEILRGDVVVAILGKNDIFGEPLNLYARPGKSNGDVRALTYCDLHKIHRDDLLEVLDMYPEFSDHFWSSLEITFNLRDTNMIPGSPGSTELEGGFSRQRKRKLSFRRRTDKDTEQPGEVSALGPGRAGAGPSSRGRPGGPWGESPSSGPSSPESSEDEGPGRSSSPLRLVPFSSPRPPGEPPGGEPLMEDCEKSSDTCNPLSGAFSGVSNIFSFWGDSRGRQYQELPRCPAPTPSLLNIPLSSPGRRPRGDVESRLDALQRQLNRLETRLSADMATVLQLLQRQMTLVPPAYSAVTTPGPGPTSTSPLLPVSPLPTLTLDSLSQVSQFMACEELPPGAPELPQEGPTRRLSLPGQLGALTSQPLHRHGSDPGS
# Cytochrome P450 3A4, sequence (P08684 whole entry): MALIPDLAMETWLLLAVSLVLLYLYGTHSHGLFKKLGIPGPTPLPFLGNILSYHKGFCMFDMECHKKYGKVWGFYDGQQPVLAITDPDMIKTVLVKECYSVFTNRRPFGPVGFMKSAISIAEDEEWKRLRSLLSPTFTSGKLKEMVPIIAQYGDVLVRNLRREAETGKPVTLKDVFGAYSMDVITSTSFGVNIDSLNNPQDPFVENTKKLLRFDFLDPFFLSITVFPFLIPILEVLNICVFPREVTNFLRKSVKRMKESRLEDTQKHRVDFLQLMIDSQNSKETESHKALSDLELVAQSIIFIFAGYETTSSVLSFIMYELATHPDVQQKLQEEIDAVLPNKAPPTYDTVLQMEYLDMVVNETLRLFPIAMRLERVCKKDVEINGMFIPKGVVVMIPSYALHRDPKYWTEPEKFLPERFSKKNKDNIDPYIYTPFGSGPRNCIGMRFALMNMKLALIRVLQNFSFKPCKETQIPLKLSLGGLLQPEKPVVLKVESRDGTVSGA
# 5-hydroxytryptamine receptor 7, sequence (P34969 whole entry): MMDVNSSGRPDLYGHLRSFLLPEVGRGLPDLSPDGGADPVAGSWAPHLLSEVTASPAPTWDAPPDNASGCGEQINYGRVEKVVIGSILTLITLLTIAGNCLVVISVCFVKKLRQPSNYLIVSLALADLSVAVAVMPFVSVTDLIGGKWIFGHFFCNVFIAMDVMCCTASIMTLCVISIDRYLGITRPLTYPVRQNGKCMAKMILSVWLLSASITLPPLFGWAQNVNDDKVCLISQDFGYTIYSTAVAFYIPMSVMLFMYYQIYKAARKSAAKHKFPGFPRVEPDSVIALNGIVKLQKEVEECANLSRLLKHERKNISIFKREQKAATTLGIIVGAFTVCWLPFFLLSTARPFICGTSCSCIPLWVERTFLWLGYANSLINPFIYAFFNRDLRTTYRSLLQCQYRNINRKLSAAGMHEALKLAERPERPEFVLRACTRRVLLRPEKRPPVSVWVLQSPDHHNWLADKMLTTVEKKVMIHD
compound,measurement,setting,value
Cc1nc(N)[nH]c1-c1cn(S(=O)(=O)c2cccc3ccccc23)c2ccccc12.Cl,Ki,[1],490 nM
same,Ki,[2],8 nM
same,Ki,[3],2510 nM
same,INH,Cytochrome P450 3A4,Active
same,inhibition (INH),Cytochrome P450 2D6,Active
same,Activity,[4],Non-Toxic
same,Kb,[5],4.8 nM
same,inhibition,[6],70.1%
same,Activity,[7],-1.3%
same,Activity,[8],25.7%
same,inhibition,[9],-0.3%
same,Activity,[10],50.3%
same,"inhibition at 1 h, 1 µM",hERG (KCNH2),25.7%
same,Activity,[11],-2.8%
same,LD50,[12],> 2000 mg/kg
same,Activity,Rattus norvegicus [13],Active
same,Activity,Rattus norvegicus [14],Active
same,half-life,in vitro,23 min
